Experimental data from ChEMBL document CHEMBL1275429, “Pharmacodynamic characterization of ceftobiprole in experimental pneumonia caused by phenotypically diverse Staphylococcus aureus strains” (Antimicrob Agents Chemother, 2008).
In brackets after ≈: the same amount, converted by molar mass.

Legend:
Format in all cases: functional
Staphylococcus aureus [1] = assay: Antimicrobial activity against hospital acquired methicillin-resistant Staphylococcus aureus 56 by broth microdilution method
How it was run: (§1)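 Broth microdilution run in triplicate following CLSI guidelines. Isolates were stored at –80°C in double-strength skim milk and subcultured twice on Trypticase soy agar with 5% sheep blood before testing.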

Staphylococcus aureus [2] = assay: Antimicrobial activity against hospital acquired methicillin-resistant Staphylococcus aureus 152 by broth microdilution method; how it was run: as §1
Staphylococcus aureus [3] = assay: Antimicrobial activity against community acquired methicillin-resistant Staphylococcus aureus 147 by broth microdilution method; how it was run: as §1
Staphylococcus aureus [4] = assay: Antimicrobial activity against community acquired methicillin-resistant Staphylococcus aureus 144 by broth microdilution method; how it was run: as §1
Staphylococcus aureus [5] = assay: Antimicrobial activity against hospital acquired methicillin-resistant Staphylococcus aureus 149 by broth microdilution method; how it was run: as §1
Staphylococcus aureus [6] = assay: Antimicrobial activity against community acquired methicillin-resistant Staphylococcus aureus 146 by broth microdilution method; how it was run: as §1
Staphylococcus aureus [7] = assay: Antimicrobial activity against methicillin-susceptible Staphylococcus aureus ATCC 25923 by broth microdilution method; how it was run: as §1
Staphylococcus aureus [8] = assay: Antimicrobial activity against methicillin-susceptible Staphylococcus aureus ATCC 29213 by broth microdilution method; how it was run: as §1

SMILES: CCC[C@@H]1C[C@@H](C(=O)N[C@@H]([C@H]2O[C@H](SC)[C@H](O)[C@@H](O)[C@H]2O)[C@H](C)Cl)N(C)C1 [CLINDAMYCIN]
- MIC (Staphylococcus aureus [1]): 0.25 µg/mL (≈ 0.588 µM)
- MIC (Staphylococcus aureus [2]): 0.125 µg/mL (≈ 0.294 µM)
- MIC (Staphylococcus aureus [3]): 0.125 µg/mL (≈ 0.294 µM)
- MIC (Staphylococcus aureus [4]): > 16 µg/mL
- MIC (Staphylococcus aureus [5]): 0.125 µg/mL (≈ 0.294 µM)
- MIC (Staphylococcus aureus [6]): 0.25 µg/mL (≈ 0.588 µM)
- MIC (Staphylococcus aureus [7]): 0.125 µg/mL (≈ 0.294 µM)
- MIC (Staphylococcus aureus [8]): 0.125 µg/mL (≈ 0.294 µM)

SMILES: C[C@H]1c2cccc(O)c2C(=O)C2=C(O)[C@]3(O)C(=O)C(C(N)=O)=C(O)[C@@H](N(C)C)[C@@H]3[C@@H](O)[C@@H]21.O [DOXYCYCLINE]
- MIC (Staphylococcus aureus [1]): 8 µg/mL
- MIC (Staphylococcus aureus [2]): 0.5 µg/mL
- MIC (Staphylococcus aureus [3]): 2 µg/mL
- MIC (Staphylococcus aureus [4]): 0.5 µg/mL
- MIC (Staphylococcus aureus [5]): 0.5 µg/mL
- MIC (Staphylococcus aureus [6]): 2 µg/mL
- MIC (Staphylococcus aureus [7]): 0.25 µg/mL
- MIC (Staphylococcus aureus [8]): 0.5 µg/mL

SMILES: CC[C@H]1OC(=O)[C@H](C)[C@@H](O[C@H]2C[C@@](C)(OC)[C@@H](O)[C@H](C)O2)[C@H](C)[C@@H](O[C@@H]2O[C@H](C)C[C@H](N(C)C)[C@H]2O)[C@](C)(O)C[C@@H](C)C(=O)[C@H](C)[C@@H](O)[C@]1(C)O [ERYTHROMYCIN]
- MIC (Staphylococcus aureus [1]): 32 µg/mL (≈ 43.6 µM)
- MIC (Staphylococcus aureus [2]): 1 µg/mL (≈ 1.36 µM)
- MIC (Staphylococcus aureus [3]): > 32 µg/mL
- MIC (Staphylococcus aureus [4]): > 32 µg/mL
- MIC (Staphylococcus aureus [5]): > 32 µg/mL
- MIC (Staphylococcus aureus [6]): > 32 µg/mL
- MIC (Staphylococcus aureus [7]): 0.5 µg/mL (≈ 0.681 µM)
- MIC (Staphylococcus aureus [8]): 1 µg/mL (≈ 1.36 µM)

SMILES: C[C@H]1COc2c(N3CCN(C)CC3)c(F)cc3c(=O)c(C(=O)O)cn1c23.C[C@H]1COc2c(N3CCN(C)CC3)c(F)cc3c(=O)c(C(=O)O)cn1c23.O [LEVOFLOXACIN]
- MIC (Staphylococcus aureus [1]): 0.25 µg/mL
- MIC (Staphylococcus aureus [2]): 0.25 µg/mL
- MIC (Staphylococcus aureus [3]): 8 µg/mL
- MIC (Staphylococcus aureus [4]): 0.5 µg/mL
- MIC (Staphylococcus aureus [5]): 8 µg/mL
- MIC (Staphylococcus aureus [6]): 8 µg/mL
- MIC (Staphylococcus aureus [7]): 0.25 µg/mL
- MIC (Staphylococcus aureus [8]): 0.25 µg/mL

SMILES: CC(=O)NC[C@H]1CN(c2ccc(N3CCOCC3)c(F)c2)C(=O)O1 [LINEZOLID]
- MIC (Staphylococcus aureus [1]): 8 µg/mL (≈ 23.7 µM)
